Source: ChEMBL document CHEMBL4321879, “Novel Class of Colony-Stimulating Factor 1 Receptor Kinase Inhibitors Based on an o-Aminopyridyl Alkynyl Scaffold as Potential Treatment for Inflammatory Disorders” (J Med Chem, 2020)

Tests used:
[1] = molecular target: Proto-oncogene tyrosine-protein kinase Src (Homo sapiens) (UniProt P12931); assay: Inhibition of recombinant human full-length N-terminal His6-tagged Src expressed in Sf21 insect cells at 1000 nM using poly (Glu, Tyr)4:1 as substrate measured after 1 hr by ELISA relative to control
Chain of Proto-oncogene tyrosine-protein kinase Src (Homo sapiens) (P12931 2-536 limits assumed): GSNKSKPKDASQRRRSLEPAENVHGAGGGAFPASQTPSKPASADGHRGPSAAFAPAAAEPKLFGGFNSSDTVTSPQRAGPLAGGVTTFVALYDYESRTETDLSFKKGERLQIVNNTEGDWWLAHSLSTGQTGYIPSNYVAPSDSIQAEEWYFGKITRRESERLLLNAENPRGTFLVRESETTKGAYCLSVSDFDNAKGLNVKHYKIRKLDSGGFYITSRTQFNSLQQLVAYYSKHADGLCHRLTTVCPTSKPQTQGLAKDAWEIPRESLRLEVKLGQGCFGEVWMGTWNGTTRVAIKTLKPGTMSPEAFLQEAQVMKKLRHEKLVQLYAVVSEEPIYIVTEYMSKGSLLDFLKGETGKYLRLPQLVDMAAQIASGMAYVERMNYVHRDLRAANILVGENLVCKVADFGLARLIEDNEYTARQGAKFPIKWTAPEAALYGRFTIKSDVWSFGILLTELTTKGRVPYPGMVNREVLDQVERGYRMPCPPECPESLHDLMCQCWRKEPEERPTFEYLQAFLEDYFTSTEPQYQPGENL
Summary of the method: (§1)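 ELISA kinase assay: recombinant kinase added to wells precoated with poly(Glu,Tyr)4:1 and incubated with compound in reaction buffer containing 5 μM ATP, 37 °C for 1 h; wells then washed before antibody detection.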

[2] = molecular target: Macrophage colony-stimulating factor 1 receptor (Mus musculus) (UniProt P09581); assay: Inhibition of CSF1R in CSF1-stimulated mouse RAW264.7 cells assessed as reduction in AKT phosphorylation preincubated for 6 hrs followed by CSF1 stimulation and measured after 20 mins by Western blot analysis; assay type: cell-based
Chain of Macrophage colony-stimulating factor 1 receptor (Mus musculus) (P09581 whole entry): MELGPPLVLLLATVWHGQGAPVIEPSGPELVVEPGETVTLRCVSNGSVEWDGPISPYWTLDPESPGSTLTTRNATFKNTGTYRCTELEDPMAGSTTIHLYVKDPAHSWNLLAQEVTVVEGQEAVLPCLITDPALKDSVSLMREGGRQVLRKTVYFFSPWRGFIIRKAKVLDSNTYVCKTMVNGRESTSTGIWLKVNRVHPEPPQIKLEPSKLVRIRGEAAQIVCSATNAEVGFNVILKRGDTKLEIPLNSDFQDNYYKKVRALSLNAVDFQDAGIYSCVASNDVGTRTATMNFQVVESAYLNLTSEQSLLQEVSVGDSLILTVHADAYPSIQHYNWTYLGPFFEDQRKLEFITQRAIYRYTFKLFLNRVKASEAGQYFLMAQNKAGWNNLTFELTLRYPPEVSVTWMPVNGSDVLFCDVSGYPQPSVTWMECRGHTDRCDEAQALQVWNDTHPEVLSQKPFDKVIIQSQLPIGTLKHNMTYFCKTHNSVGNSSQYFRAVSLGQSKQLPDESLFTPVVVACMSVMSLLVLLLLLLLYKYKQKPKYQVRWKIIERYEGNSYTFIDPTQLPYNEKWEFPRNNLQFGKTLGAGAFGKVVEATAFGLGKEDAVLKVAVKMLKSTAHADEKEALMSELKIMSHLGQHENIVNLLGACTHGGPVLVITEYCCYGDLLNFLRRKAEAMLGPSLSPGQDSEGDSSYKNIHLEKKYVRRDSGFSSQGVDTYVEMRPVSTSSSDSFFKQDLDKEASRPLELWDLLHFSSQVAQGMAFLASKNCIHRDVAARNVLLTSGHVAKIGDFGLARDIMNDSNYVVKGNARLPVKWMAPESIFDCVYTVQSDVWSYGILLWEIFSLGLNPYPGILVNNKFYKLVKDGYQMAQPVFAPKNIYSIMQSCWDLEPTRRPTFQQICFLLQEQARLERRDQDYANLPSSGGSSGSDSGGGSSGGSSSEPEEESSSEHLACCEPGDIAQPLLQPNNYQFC
Summary of the method: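 RAW264.7 cells were plated in six-well plates overnight, treated with compound for 6 h, then stimulated with CSF-1 100 ng/mL for 20 min. Lysates were normalized by BCA, run on 10% SDS-PAGE, and blotted with antibodies to phospho-CSF1R (Tyr723), CSF1R, phospho-Akt (Ser473), Akt and actin.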

[3] = molecular target: Platelet-derived growth factor receptor beta (Homo sapiens) (UniProt P09619); assay: Inhibition of recombinant human N-terminal His6-tagged PDGFRbeta (557 to end residues) expressed in baculovirus infected Sf21 insect cells at 10 nM using poly (Glu, Tyr)4:1 as substrate measured after 1 hr by ELISA relative to control; summary of the method: as §1
Chain of Platelet-derived growth factor receptor beta (Homo sapiens) (P09619 whole entry, the tested form may be a part): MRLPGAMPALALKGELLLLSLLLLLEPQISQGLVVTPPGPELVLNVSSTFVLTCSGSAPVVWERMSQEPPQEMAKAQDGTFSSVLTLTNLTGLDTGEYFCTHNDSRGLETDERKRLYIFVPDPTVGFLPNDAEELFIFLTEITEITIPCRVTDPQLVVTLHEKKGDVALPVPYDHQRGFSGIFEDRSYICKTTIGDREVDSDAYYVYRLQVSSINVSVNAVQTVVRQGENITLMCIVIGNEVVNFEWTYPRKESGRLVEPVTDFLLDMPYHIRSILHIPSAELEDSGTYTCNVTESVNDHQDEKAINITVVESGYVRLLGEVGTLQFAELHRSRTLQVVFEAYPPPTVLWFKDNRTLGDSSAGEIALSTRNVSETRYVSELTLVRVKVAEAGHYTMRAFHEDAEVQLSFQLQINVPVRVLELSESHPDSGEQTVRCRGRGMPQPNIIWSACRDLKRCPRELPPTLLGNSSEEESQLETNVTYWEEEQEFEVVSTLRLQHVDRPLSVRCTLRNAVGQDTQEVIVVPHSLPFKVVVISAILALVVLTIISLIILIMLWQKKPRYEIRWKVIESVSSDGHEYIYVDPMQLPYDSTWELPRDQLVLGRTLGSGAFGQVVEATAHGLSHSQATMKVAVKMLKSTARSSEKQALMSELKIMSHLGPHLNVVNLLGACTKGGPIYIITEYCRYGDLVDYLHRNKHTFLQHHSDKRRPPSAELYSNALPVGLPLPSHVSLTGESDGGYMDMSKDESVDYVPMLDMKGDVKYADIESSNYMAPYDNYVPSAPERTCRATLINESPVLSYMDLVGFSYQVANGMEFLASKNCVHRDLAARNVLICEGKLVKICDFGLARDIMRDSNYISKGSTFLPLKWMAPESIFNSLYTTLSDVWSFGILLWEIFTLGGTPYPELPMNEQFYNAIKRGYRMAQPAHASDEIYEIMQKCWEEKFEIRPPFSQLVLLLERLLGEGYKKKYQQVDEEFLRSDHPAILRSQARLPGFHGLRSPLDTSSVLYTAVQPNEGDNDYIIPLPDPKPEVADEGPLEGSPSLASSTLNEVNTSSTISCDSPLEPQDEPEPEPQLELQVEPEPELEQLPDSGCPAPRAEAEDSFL

[4] = molecular target: Fibroblast growth factor receptor 4 (Homo sapiens, UniProt P22455); assay: Inhibition of recombinant human N-terminal His6-tagged FGFR4 (442 to 755 residues) expressed in baculovirus infected Sf21 insect cells using poly (Glu, Tyr)4:1 as substrate measured after 1 hr by ELISA; summary of the method: as §1
Chain of Fibroblast growth factor receptor 4 (P22455 whole entry, the tested form may be a part): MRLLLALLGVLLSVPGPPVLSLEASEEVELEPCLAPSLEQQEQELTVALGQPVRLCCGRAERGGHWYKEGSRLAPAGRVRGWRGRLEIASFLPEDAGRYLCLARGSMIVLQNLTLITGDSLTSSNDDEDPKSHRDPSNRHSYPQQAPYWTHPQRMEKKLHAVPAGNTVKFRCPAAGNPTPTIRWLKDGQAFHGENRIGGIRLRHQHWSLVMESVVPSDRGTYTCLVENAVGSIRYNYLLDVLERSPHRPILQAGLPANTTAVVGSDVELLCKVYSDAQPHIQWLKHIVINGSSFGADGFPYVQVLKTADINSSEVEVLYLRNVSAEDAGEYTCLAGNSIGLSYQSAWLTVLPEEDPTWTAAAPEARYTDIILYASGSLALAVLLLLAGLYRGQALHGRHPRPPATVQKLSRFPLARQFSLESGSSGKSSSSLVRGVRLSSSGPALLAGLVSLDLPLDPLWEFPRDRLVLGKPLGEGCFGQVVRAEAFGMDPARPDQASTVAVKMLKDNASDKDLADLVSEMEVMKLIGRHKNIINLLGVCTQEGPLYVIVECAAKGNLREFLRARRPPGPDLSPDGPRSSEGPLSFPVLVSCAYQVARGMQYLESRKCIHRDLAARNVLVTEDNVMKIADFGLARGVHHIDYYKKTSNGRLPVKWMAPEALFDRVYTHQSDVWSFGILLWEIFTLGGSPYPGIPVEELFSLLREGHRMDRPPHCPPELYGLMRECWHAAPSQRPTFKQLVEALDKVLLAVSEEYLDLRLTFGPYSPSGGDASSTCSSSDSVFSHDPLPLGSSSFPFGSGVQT

[5] = molecular target: c-KIT (Homo sapiens, UniProt P10721); assay: Inhibition of recombinant human N-terminal GST-tagged c-KIT (544 to end residues) expressed in baculovirus infected Sf21 insect cells at 10 nM using poly (Glu, Tyr)4:1 as substrate measured after 1 hr by ELISA relative to control; conditions: probe poly (Glu, Tyr)4:1
Chain of c-KIT (P10721 whole entry): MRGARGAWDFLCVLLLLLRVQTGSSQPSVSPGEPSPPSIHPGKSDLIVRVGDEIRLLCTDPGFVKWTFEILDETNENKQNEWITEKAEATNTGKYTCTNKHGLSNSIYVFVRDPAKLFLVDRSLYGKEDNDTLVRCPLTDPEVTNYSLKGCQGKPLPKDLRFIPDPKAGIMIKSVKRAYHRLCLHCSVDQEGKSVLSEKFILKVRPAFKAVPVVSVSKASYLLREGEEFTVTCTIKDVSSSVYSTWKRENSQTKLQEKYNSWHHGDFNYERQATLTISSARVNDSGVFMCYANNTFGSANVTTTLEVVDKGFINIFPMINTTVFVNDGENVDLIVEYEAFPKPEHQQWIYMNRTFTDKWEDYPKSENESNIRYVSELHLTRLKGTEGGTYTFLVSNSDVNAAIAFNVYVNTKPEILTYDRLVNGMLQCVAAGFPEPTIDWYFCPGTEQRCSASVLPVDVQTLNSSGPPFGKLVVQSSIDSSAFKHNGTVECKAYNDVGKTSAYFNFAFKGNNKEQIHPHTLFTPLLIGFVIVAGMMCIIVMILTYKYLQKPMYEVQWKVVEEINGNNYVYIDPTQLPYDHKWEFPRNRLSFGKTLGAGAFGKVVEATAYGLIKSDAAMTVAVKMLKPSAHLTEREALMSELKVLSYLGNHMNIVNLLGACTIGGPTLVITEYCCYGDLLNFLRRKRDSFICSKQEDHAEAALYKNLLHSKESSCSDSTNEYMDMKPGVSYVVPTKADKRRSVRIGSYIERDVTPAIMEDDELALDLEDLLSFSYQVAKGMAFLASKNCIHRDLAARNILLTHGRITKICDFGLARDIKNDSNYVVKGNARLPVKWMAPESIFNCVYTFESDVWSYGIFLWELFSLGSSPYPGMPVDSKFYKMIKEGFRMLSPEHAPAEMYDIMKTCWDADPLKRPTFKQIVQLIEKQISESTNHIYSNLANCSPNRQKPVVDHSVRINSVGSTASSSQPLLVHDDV
Summary of the method: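 Recombinant kinase was incubated with compound in reaction buffer containing 5 μM ATP, in wells precoated with poly(Glu,Tyr) 4:1, for 1 h at 37 °C. Phosphorylation was detected by ELISA.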

[6] = Cmax in Sprague-Dawley rat at 5 mg/kg, po administered via gavage by LC-MS/MS analysis; assay type: ADME, organism-based; set-up: dose 5 mg/kg, route oral; conditions: in vivo
Summary of the method: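 Male SD rats (200 ± 20 g) were fasted 12 h with free access to water, n = 3 per group. One group received 2 mg/kg iv in DMSO/EtOH/PEG300/saline (5/5/40/50). The other received 5 mg/kg by oral gavage in DMSO/HPMC (5/95). Femoral-vein plasma was taken at 15–1440 min, methanol-precipitated with internal standard, and measured by LC–MS/MS. Noncompartmental analysis; AUC by trapezoidal method.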

- inhibition [1]: 72.8%
- inhibition [2]: Dose-dependent effect
- inhibition [3]: 14.7%
- IC50 [4]: > 1000 nM
- inhibition at 1 h, 0.01 µM [5]: 70.4%
- Cmax [6]: 166 ng/mL
Compound: Cc1ccc(C(=O)Nc2ccc(Cl)cc2)cc1C#Cc1cc(-c2cnn(C)c2)cnc1N
